# How the values were obtained:
# [1] = tested on: 143B; test: In vitro cell cytotoxicity was determined against 143B cell line; assay type: functional; conditions: Homo sapiens
# In short: (§1)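 Human 143B or 143B-LTK cells were grown in complete MEME with 10% FBS and seeded at 8×10^2 cells/well. After 24 h at 37 °C in 5% CO2, compound in medium was added and cells were incubated 3 days. Viability was read by MTT (4 h), with formazan dissolved in DMSO and A540 corrected for blanks. CC50 is the concentration cutting A540 to 50% of control (mean, n = 6).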
# [2] = tested on: 143B; test: In vitro cell cytotoxicity was determined against 143B-LTK cell line; assay type: functional; conditions: Homo sapiens; in short: as §1
# [3] = tested on: EMT6; test: In vitro cell cytotoxicity was determined against EMT-6 cell line; assay type: functional; conditions: Mus musculus
# In short: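 Murine EMT-6 cells in complete Waymouth medium with 12.5% FBS were plated at 8×10^2 cells/well and preincubated 24 h (37 °C, 5% CO2). Compound in medium was then given for 3 days. MTT reduction was measured over 4 h, with DMSO solubilization and blank-corrected absorbance at 540 nm. CC50 is the concentration reducing A540 to 50% of control (mean, n = 6).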
# [4] = tested on: KBALB cell line; test: In vitro cell cytotoxicity was determined against KBALB cell line; assay type: functional; conditions: Mus musculus
# In short: (§2)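 Murine KBALB or KBALB-STK cells, or Hs578Bst human fibroblasts, were grown in complete DMEM with 10% FBS and seeded at 8×10^2 cells/well. After 24 h at 37 °C in 5% CO2, compound in medium was added for 3 days. MTT was added for 4 h, formazan dissolved in DMSO, and blank-corrected A540 read. CC50 is 50% of control A540 (mean, n = 6).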
# [5] = tested on: KBALB-STK; test: In vitro cell cytotoxicity was determined against KBALB-STK cell line; assay type: functional; conditions: Mus musculus; in short: as §2
# [6] = In vitro percent nitric oxide released from the test compound was determined as the percent of nitrite (NO2-) produced in phosphate buffered saline at 16 hr; assay type: functional
# In short: (§3)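 Compound (2 mM solution) in 0.1 M phosphate buffer, pH 7.4, without L-cysteine was incubated at 37 °C for 1 or 16 h in the absence of air. It was then exposed to air for 10 min at 25 °C and mixed with an equal volume of Griess reagent (sulfanilamide/N-naphthylethylenediamine). A540 was read after 10 min. Percent NO, as nitrite, came from a 0–100 µM sodium nitrite standard curve (±SEM, n = 3).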
# [7] = In vitro percent nitric oxide released from the test compound was determined as the percent of nitrite (NO2-) produced in phosphate buffered saline at 1 hr; assay type: functional; in short: as §3
# [8] = In vitro percent nitric oxide released from the test compound was determined as the percent of nitrite (NO2-) produced in the present of L-cysteine in Phosphate buffer saline at 16 hr; assay type: functional
# In short: (§4)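 Equal volumes of 0.2 mM compound and freshly prepared 3.6 mM L-cysteine, each in 0.1 M phosphate buffer, pH 7.4, were mixed and incubated at 37 °C for 1 or 16 h in the absence of air. After 10 min air exposure at 25 °C, an equal volume of Griess reagent was added and A540 read after 10 min. Nitrite was quantified against a 0–100 µM NaNO2 curve (±SEM, n = 3).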
# [9] = In vitro percent nitric oxide released from the test compound was determined as the percent of nitrite (NO2-) produced in the present of L-cysteine in Phosphate buffer saline at 1 hr; assay type: functional; in short: as §4
# [10] = tested on: Hs578Bst (Homo sapiens); test: In vitro cell cytotoxicity was determined against Hs 578.Bst cell line
SMILES,CC50 [1],CC50 [2],CC50 [3],CC50 [4],CC50 [5],NO release [6],NO release [7],NO release [8],NO release [9],CC50 [10]
O=c1[nH]c(=O)n([C@H]2C[C@H](Oc3no[n+]([O-])c3S(=O)(=O)c3ccccc3)[C@@H](CO)O2)cc1I,0.56 µM,1.3 µM,80 nM,380 nM,400 nM,0.4%,1.2%,74.8%,39.8%,0.8 µM
O=c1[nH]c(=O)n([C@H]2C[C@H](O)[C@@H](CO)O2)cc1I [IDOXURIDINE],90 µM,100 µM,0.009 nM,0.06 nM,0.088 nM,,,,,
O=c1[nH]c(=O)n([C@H]2C[C@H](O)[C@@H](CO)O2)cc1F [FLOXURIDINE],,,,95000 nM,100000 nM,,,,,
Cc1cn([C@H]2C[C@H](O)[C@@H](CO)O2)c(=O)[nH]c1=O [DOXRIBTIMINE],600 µM,700 µM,,970000 nM,650000 nM,,,,,
COc1no[n+]([O-])c1S(=O)(=O)c1ccccc1,0.07 µM,0.32 µM,560 nM,480 nM,440 nM,1%,1.1%,44.8%,12.3%,0.68 µM
O=c1[nH]c(=O)n([C@H]2C[C@H](O)[C@@H](COc3no[n+]([O-])c3S(=O)(=O)c3ccccc3)O2)cc1I,0.54 µM,0.71 µM,1000 nM,920 nM,920 nM,9.9%,9.8%,71.9%,28.3%,0.8 µM
O=c1[nH]c(=O)n([C@H]2C[C@H](Oc3no[n+]([O-])c3S(=O)(=O)c3ccccc3)[C@@H](CO)O2)cc1C(F)(F)F,0.52 µM,0.48 µM,880 nM,3200 nM,2000 nM,0.4%,0.3%,78.5%,48.3%,4.4 µM
Cc1cn([C@H]2C[C@H](Oc3no[n+]([O-])c3S(=O)(=O)c3ccccc3)[C@@H](CO)O2)c(=O)[nH]c1=O,0.72 µM,0.88 µM,2400 nM,560 nM,1000 nM,0.4%,1.4%,77.3%,39.5%,2 µM
Cc1cn([C@H]2C[C@H](O)[C@@H](COc3no[n+]([O-])c3S(=O)(=O)c3ccccc3)O2)c(=O)[nH]c1=O,3.6 µM,5.6 µM,2000 nM,2800 nM,4800 nM,2.2%,2.2%,36.8%,20.9%,6.8 µM
O=c1ccn([C@H]2C[C@H](O)[C@@H](COc3no[n+]([O-])c3S(=O)(=O)c3ccccc3)O2)c(=O)[nH]1,3.3 µM,6.3 µM,750 nM,4600 nM,5400 nM,0.2%,1.5%,77.9%,46%,4.8 µM
O=c1[nH]c(=O)n([C@H]2C[C@H](Oc3no[n+]([O-])c3S(=O)(=O)c3ccccc3)[C@@H](CO)O2)cc1F,0.24 µM,0.84 µM,2000 nM,2000 nM,840 nM,0.2%,0.4%,73.9%,41.5%,4.4 µM
O=c1ccn([C@H]2C[C@H](Oc3no[n+]([O-])c3S(=O)(=O)c3ccccc3)[C@@H](CO)O2)c(=O)[nH]1,0.96 µM,2.9 µM,80 nM,790 nM,1700 nM,0.2%,0.9%,85.8%,45.6%,4.8 µM
O=S(=O)(c1ccccc1)c1no[n+]([O-])c1S(=O)(=O)c1ccccc1,0.04 µM,0.028 µM,100 nM,520 nM,600 nM,0.4%,0.2%,38.8%,22.7%,0.1 µM
O=c1[nH]c(=O)n([C@H]2C[C@H](O)[C@@H](COc3no[n+]([O-])c3S(=O)(=O)c3ccccc3)O2)cc1F,3.2 µM,2 µM,60 nM,48 nM,60 nM,0.7%,0.8%,68.7%,41.6%,0.076 µM
O=[N+]([O-])O[C@H]1CO[C@H]2[C@@H]1OC[C@H]2O[N+](=O)[O-] [ISOSORBIDE DINITRATE],7000 µM,7400 µM,380000 nM,97000 nM,10000 nM,24%,3.5%,2.6%,1.9%,
